Square brackets hold non-standard residues; d marks the D form. Peptide text beside a SMILES is read from it. * marks the point of attachment. FITC = O=C1OC2(c3ccc(O)cc3Oc3cc(O)ccc32)c2ccc(NC(=S)*)cc21; pY = N[C@@H](Cc1ccc(OP(=O)(O)O)cc1)C(=O)O; pT = C[C@@H](OP(=O)(O)O)[C@H](N)C(=O)O; pS = N[C@@H](COP(=O)(O)O)C(=O)O
Tests used:
AP2 μ2 = molecular target: T1, AP2 μ2 (Homo sapiens, UniProt Q96CW1); assay: FP saturation; assay type: binding
T1 sequence (Q96CW1 160-435): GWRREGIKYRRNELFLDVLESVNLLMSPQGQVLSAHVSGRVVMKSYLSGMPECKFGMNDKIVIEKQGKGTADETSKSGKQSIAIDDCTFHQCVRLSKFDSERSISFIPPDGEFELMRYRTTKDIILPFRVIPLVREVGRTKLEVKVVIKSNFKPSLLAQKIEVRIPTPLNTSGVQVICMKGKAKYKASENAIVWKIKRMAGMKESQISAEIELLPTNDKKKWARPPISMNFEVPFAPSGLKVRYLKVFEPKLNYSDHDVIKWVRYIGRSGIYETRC
Summary of the method: (§1)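 GST-tagged domains were expressed in E. coli BL21-Gold (DE3) (IPTG induction, 16 h at 18°C) and purified on glutathione beads. The tag was removed with thrombin, and domains were dialysed into 50 mM sodium phosphate pH 7.4 with 1 mM DTT. Probes were FITC-ATG9A4–14 (AP2 μ2) and FITC-SQSTM1335–344 (ATG8 domains). 5 nM labelled peptide was mixed with an equal volume of a protein dilution series at room temperature and read without preincubation. KD came from a quadratic fit, in technical triplicates.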

FYN SH2 = FYN SH2 (Homo sapiens, UniProt P06241); assay: FP saturation; assay type: binding
Chain of FYN SH2 (P06241 142-251): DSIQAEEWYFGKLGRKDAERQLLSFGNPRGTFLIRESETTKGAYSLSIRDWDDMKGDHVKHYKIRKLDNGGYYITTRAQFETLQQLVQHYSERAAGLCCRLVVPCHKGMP
Summary of the method: (§2)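 The SH2 domain was expressed GST-tagged in E. coli. The tag was cleaved with HRV 3C and the protein dialysed into 50 mM sodium phosphate pH 7.4 with 1 mM DTT. KD came from a quadratic fit, in technical triplicates.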

NCK1 SH2 = NCK1 SH2 (Homo sapiens, UniProt P16333); assay: FP saturation; assay type: binding
LYN SH2 = LYN SH2 (Homo sapiens, UniProt P07948); assay: FP saturation; assay type: binding
Chain of LYN SH2 (P07948 127-234): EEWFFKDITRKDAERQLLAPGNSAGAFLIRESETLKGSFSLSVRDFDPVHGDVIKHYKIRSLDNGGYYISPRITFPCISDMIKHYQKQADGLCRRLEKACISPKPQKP
Summary of the method: as §2

MAP1LC3A ATG8 [1] = molecular target: T2, MAP1LC3A ATG8 (Homo sapiens, UniProt Q9H492); assay: FP saturation; assay type: binding
MAP1LC3B ATG8 [2] = molecular target: T3, MAP1LC3B ATG8 (Homo sapiens, UniProt Q9GZQ8); assay: FP saturation; assay type: binding
Summary of the method: as §1

GABARAP ATG8 [3] = molecular target: T4, GABARAP ATG8 (Homo sapiens, UniProt O95166); assay: FP saturation; assay type: binding
T4 sequence (O95166 2-115): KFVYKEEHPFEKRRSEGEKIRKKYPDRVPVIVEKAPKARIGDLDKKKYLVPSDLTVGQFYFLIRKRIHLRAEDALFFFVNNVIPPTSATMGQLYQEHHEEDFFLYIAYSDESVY

GABARAPL2 ATG8 [4] = molecular target: T5, GABARAPL2 ATG8 (Homo sapiens, UniProt P60520); assay: FP saturation; assay type: binding
T5 sequence (P60520 2-115): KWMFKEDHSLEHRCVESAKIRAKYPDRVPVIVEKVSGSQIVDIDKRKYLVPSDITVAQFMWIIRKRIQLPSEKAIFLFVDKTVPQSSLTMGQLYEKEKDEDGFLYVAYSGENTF
Summary of the method: as §1

DOK1 PTB = molecular target: T6, DOK1 PTB (Homo sapiens, UniProt Q99704); assay: FP saturation; assay type: binding
T6 sequence (Q99704 151-256): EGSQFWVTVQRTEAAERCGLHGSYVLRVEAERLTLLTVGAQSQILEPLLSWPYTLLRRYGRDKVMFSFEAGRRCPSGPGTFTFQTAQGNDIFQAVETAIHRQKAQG
Summary of the method: (§3)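 Direct FP saturation used GST-tagged PTB domains (the talin entry is the PTB-like FERM lobe), expressed in E. coli at 18°C for 16 h. GST was removed with thrombin and the protein dialysed into 50 mM sodium phosphate pH 7.4 with 1 mM DTT. KD came from a quadratic fit, in technical triplicates.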

FRS2 PTB = molecular target: T7, FRS2 PTB (Homo sapiens, UniProt Q8WU20); assay: FP saturation; assay type: binding
T7 sequence (Q8WU20 8-136): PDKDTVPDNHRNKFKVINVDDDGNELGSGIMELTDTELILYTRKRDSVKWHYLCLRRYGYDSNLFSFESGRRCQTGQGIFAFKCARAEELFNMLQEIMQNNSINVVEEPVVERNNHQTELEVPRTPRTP
Summary of the method: as §3

IRS1 PTB = molecular target: T8, IRS1 PTB (Homo sapiens, UniProt P35568); assay: FP saturation; assay type: binding
T8 sequence (P35568 157-267): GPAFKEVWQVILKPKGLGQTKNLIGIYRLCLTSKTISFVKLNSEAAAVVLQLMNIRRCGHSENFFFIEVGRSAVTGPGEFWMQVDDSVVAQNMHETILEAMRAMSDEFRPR
Summary of the method: as §3

TLN2 PTB = TLN2 PTB (Homo sapiens, UniProt Q9Y4G6); assay: FP saturation; assay type: binding
Chain of TLN2 PTB (Q9Y4G6 309-401): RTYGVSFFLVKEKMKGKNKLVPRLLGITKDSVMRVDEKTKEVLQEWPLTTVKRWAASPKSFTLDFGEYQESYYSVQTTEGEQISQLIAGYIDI
Summary of the method: as §3

SNX17 FERM = molecular target: T9, SNX17 FERM (Mus musculus, UniProt Q8BVL3); assay: FP saturation; assay type: binding
T9 sequence (Q8BVL3 109-388): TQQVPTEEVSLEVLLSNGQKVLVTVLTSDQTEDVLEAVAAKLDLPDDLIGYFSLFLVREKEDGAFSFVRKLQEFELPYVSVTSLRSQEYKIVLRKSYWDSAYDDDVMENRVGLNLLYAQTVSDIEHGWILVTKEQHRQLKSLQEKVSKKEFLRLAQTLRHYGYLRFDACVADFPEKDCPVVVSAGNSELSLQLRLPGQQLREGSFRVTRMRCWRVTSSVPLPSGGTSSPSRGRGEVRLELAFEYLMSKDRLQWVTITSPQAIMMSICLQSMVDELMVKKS
Summary of the method: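 The FERM domain was expressed GST-tagged in E. coli BL21-Gold (DE3) at 18°C. The tag was removed with TEV protease and the protein dialysed into 50 mM sodium phosphate pH 7.4 with 1 mM DTT. Direct FP used 5 nM FITC-labeled peptide with a protein dilution series at room temperature and no preincubation. KD came from a quadratic fit, in technical triplicates.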

SARS-CoV-2 = settings: study repurposing approved compounds; cited from earlier work
MAP1LC3A ATG8 [5] = molecular target: T2, MAP1LC3A ATG8; assay: FP displacement of FITC-SQSTM1_335–344 from MAP1LC3A ATG8; assay type: binding
Summary of the method: (§4)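 GST-tagged ATG8 domains were expressed in E. coli BL21-Gold (DE3) with 1 mM IPTG at OD600 0.7 for 16 h at 18°C. They were glutathione-bead purified, thrombin-cleaved overnight at 4°C, and dialysed into 50 mM sodium phosphate pH 7.4 with 1 mM DTT. Domain level for displacement was set from FITC-SQSTM1 saturation curves. Unlabeled peptides were in phosphate buffer. FP was read at room temperature and KI calculated.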

MAP1LC3B ATG8 [6] = molecular target: T3, MAP1LC3B ATG8; assay: FP displacement of FITC-SQSTM1_335–344 from MAP1LC3B ATG8; assay type: binding
Summary of the method: as §4

MAP1LC3C ATG8 = MAP1LC3C ATG8 (Homo sapiens, UniProt Q9BXW4); assay: FP displacement of FITC-SQSTM1_335–344 from MAP1LC3C ATG8; assay type: binding
Chain of MAP1LC3C ATG8 (Q9BXW4 2-125): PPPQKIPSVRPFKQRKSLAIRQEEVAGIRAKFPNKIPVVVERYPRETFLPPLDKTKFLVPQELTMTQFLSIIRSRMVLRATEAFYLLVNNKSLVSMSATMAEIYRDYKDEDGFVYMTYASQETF
Summary of the method: as §4

GABARAPL2 ATG8 [7] = molecular target: T5, GABARAPL2 ATG8; assay: FP displacement of FITC-SQSTM1_335–344 from GABARAPL2 ATG8; assay type: binding
Summary of the method: as §4

GABARAP ATG8 [8] = molecular target: T4, GABARAP ATG8; assay: FP displacement of FITC-SQSTM1_335–344 from GABARAP ATG8; assay type: binding
Summary of the method: as §4

Row | Structure (SMILES) | Ki (MAP1LC3A ATG8 [5]) | Ki (MAP1LC3B ATG8 [6]) | Ki (MAP1LC3C ATG8) | Ki (GABARAPL2 ATG8 [7]) | also measured
1 | CC[C@H](C)[C@H](NC(=O)[C@H](CC(=O)O)NC(=O)[C@@H](NC(=O)[C@H](CO)NC(=O)[C@H](C)NC(=O)[C@H](Cc1ccc(O)cc1)NC(=O)[C@@H]1CCCN1C(=O)[C@H](CC(N)=O)NC(=O)[C@H](CCC(=O)O)NC(=O)CNC(=O)[C@H](CO)NC(=O)[C@H](CCCNC(=N)N)NC(=S)Nc1ccc2c(c1)C(=O)OC21c2ccc(O)cc2Oc2cc(O)ccc21)[C@@H](C)CC)C(=O)N[C@@H](CO)C(=O)N[C@@H](CCCCN)C(=O)NCC(=O)N[C@@H](CCC(=O)O)C(N)=O [ACE2_775–790 Unphos.] ({FITC}-RSGENPYASIDISKGE-NH2) |  |  |  |  | Kd (AP2 μ2): ~60 µM; Kd (FYN SH2): > 100 µM; Kd (NCK1 SH2): > 100 µM; Kd (LYN SH2): > 100 µM; Kd (MAP1LC3A ATG8 [1]): > 100 µM; Kd (MAP1LC3B ATG8 [2]): > 100 µM; Kd (GABARAP ATG8 [3]): > 100 µM; Kd (GABARAPL2 ATG8 [4]): > 100 µM
2 | C[C@@H](O)[C@H](NC(=O)[C@H](CC(N)=O)NC(=O)[C@H](CCC(N)=O)NC(=O)[C@H](Cc1ccccc1)NC(=O)CNC(=O)[C@@H]1CCCN1C(=O)[C@H](CC(N)=O)NC(=O)[C@H](CC(N)=O)NC(=O)[C@H](CCC(=O)O)NC(=O)CNC(=O)[C@H](CCCCN)NC(=O)[C@H](CO)NC(=S)Nc1ccc2c(c1)C(=O)OC21c2ccc(O)cc2Oc2cc(O)ccc21)C(N)=O [ACE2_787–798] ({FITC}-SKGENNPGFQNT-NH2) |  |  |  |  | Kd (DOK1 PTB): > 100 µM; Kd (FRS2 PTB): > 100 µM; Kd (IRS1 PTB): > 100 µM; Kd (TLN2 PTB): > 100 µM; Kd (SNX17 FERM): ~100 µM
3 | Cc1cccc(/C=N/Nc2cc(N3CCOCC3)nc(OCCc3ccccn3)n2)c1 [apilimod] |  |  |  |  | inhibition of viral replication (SARS-CoV-2): potent inhibitor of viral replication
4 | CC[C@H](C)[C@H](NC(=O)[C@H](CC(N)=O)NC(=O)[C@@H](NC(=O)[C@H](Cc1ccccc1)NC(=O)[C@@H](NC(=O)[C@H](COP(=O)(O)O)NC(=O)[C@@H](NC(=O)[C@H](C)NC(=O)[C@H](CCC(=O)O)NC(=O)[C@H](CCCCN)NC(C)=O)[C@@H](C)O)[C@@H](C)O)[C@@H](C)O)C(=O)N[C@H](C(=O)N[C@@H](Cc1ccc(O)cc1)C(=O)N[C@@H](CCCNC(=N)N)C(=O)NCC(N)=O)[C@@H](C)O [pSer^778] (Ac-KEAT[pS]TFTNITYRG-NH2) | 29.4 ± 0.5 µM | > 100 µM | 16.1 ± 0.5 µM | 80 ± 5 µM | 
5 | CC[C@H](C)[C@H](NC(=O)[C@H](CC(N)=O)NC(=O)[C@@H](NC(=O)[C@H](Cc1ccccc1)NC(=O)[C@@H](NC(=O)[C@H](CO)NC(=O)[C@@H](NC(=O)[C@H](C)NC(=O)[C@H](CCC(=O)O)NC(=O)[C@H](CCCCN)NC(C)=O)[C@@H](C)OP(=O)(O)O)[C@@H](C)O)[C@@H](C)O)C(=O)N[C@H](C(=O)N[C@@H](Cc1ccc(O)cc1)C(=O)N[C@@H](CCCNC(=N)N)C(=O)NCC(N)=O)[C@@H](C)O [pThr^777] (Ac-KEA[pT]STFTNITYRG-NH2) | > 100 µM | > 100 µM | 73 ± 4 µM |  | Ki (GABARAP ATG8 [8]): 47 ± 3 µM
6 | CC[C@H](C)[C@H](NC(=O)[C@H](CC(N)=O)NC(=O)[C@@H](NC(=O)[C@H](Cc1ccccc1)NC(=O)[C@@H](NC(=O)[C@H](CO)NC(=O)[C@@H](NC(=O)[C@H](C)NC(=O)[C@H](CCC(=O)O)NC(=O)[C@H](CCCCN)NC(C)=O)[C@@H](C)O)[C@@H](C)OP(=O)(O)O)[C@@H](C)O)C(=O)N[C@H](C(=O)N[C@@H](Cc1ccc(OP(=O)(O)O)cc1)C(=O)N[C@@H](CCCNC(=N)N)C(=O)NCC(N)=O)[C@@H](C)O [pThr^779/pTyr^785] (Ac-KEATS[pT]FTNIT[pY]RG-NH2) | 8.5 ± 0.5 µM | 15 ± 1 µM | 8 ± 2 µM |  | Ki (GABARAP ATG8 [8]): 17.8 ± 0.8 µM
7 | CC[C@H](C)[C@H](NC(=O)[C@H](CC(N)=O)NC(=O)[C@@H](NC(=O)[C@H](Cc1ccccc1)NC(=O)[C@@H](NC(=O)[C@H](CO)NC(=O)[C@@H](NC(=O)[C@H](C)NC(=O)[C@H](CCC(=O)O)NC(=O)[C@H](CCCCN)NC(C)=O)[C@@H](C)O)[C@@H](C)OP(=O)(O)O)[C@@H](C)O)C(=O)N[C@H](C(=O)N[C@@H](Cc1ccc(O)cc1)C(=O)N[C@@H](CCCNC(=N)N)C(=O)NCC(N)=O)[C@@H](C)O [pThr^779] (Ac-KEATS[pT]FTNITYRG-NH2) | > 100 µM | > 100 µM | 82 ± 3 µM | > 100 µM | 
8 | CC[C@H](C)[C@H](NC(=O)[C@H](CC(N)=O)NC(=O)[C@@H](NC(=O)[C@H](Cc1ccccc1)NC(=O)[C@@H](NC(=O)[C@H](CO)NC(=O)[C@@H](NC(=O)[C@H](C)NC(=O)[C@H](CCC(=O)O)NC(=O)[C@H](CCCCN)NC(C)=O)[C@@H](C)O)[C@@H](C)O)[C@@H](C)O)C(=O)N[C@H](C(=O)N[C@@H](Cc1ccc(OP(=O)(O)O)cc1)C(=O)N[C@@H](CCCNC(=N)N)C(=O)NCC(N)=O)[C@@H](C)O [pTyr^785] (Ac-KEATSTFTNIT[pY]RG-NH2) | 38 ± 2 µM | 81 ± 2 µM | 83 ± 4 µM | 89 ± 12 µM | 
